What all share (format): cell-based
Series [1] can be described thus: MTT cell viability assay, normal MCF-10A cells. To be noted: human, MCF-10A normal mammary epithelial cells. In outline:
(§1)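 Normal mammary epithelial MCF-10A cells were exposed to test compound at 25, 50 and 100 μM for 72 h. Cells were then given MTT after medium removal, 3 h at 37 °C in CO2. Formazan was dissolved in DMSO and absorbance read at 595 nm. Viability is expressed as percent of untreated control cells.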
A general note: Tetrazolium dyes change colour on reduction, which living cells bring about.

Series [2] has as its system normal mammary epithelial MCF-10A cells. The series is described as follows: MTT cell viability assay, normal MCF-10A cells. The note with it: tested at 25, 50 and 100 μM. An outline of the steps: as §1
The test system of series [3] is MDA-MB-231 (human breast cancer) cells. As to the kind of experiment: MTT cell viability assay, MDA-MB-231. The note with it: for inhibition at 25 µM: MDA-MB-231. An outline of the steps: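 MDA-MB-231 cells were grown as a monolayer in DMEM with 10% heat-inactivated FBS and 1% penicillin-streptomycin at 37 °C in humidified CO2, subcultured every third day with trypsin-EDTA, and used before passage 8. Cells were exposed 72 h to 10, 25 and 50 μM. Medium was removed, MTT added for 3 h at 37 °C, formazan dissolved in DMSO and read at 595 nm. Viability is relative to untreated control, triplicates, ±SD. IC50 comes from the viability-versus-concentration plot.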

The next series relates to MDA-MB-453 cells. As to the kind of experiment: MTT cell viability assay, MDA-MB-453. The note with it: for IC50 against MDA-MB-453 cells: tested at 1, 10 and 25 μM. An outline of the steps: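 MDA-MB-453 (HER2-positive) cells were exposed to test compound at 1, 10 and 25 μM for 72 h. After medium removal, MTT was added for 3 h at 37 °C in CO2. Formazan was dissolved in DMSO and absorbance read at 595 nm. Percent viable cells are relative to untreated control cells.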

Series [4] deals with MCF-7 breast cancer cells. The series is described as follows: MTT cell viability assay, MCF-7. To be noted: Homo sapiens; for inhibition at 25 µM: MCF7; for IC50: MCF7, 72 h, read-out: IC50 against MCF-7 breast cancer cells line. In outline: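 After medium removal, MTT was added for 3 h at 37 °C in CO2, formazan dissolved in DMSO and absorbance read at 595 nm. Viability is relative to untreated cells, triplicates, n = 3, ±SD. IC50 comes from plotting percent viability against concentration.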

[5] abbreviates: MDA-MB-231, 72 h, read-out: Cell viability (%) ±SD.
Where [6] appears, read: Homo sapiens, MDA-MB-453, read-out: Cell viability (%) ±SD.
The mark [7] stands for this setting: MCF7, read-out: Cell viability (%) ±SD.

Each structure is given as a SMILES string.

The term viability denotes a read-out of living cells in per cent, often relative to untreated cells. The term inhibition denotes the drop in the measured response relative to a control, in per cent. The IC50 is the concentration that inhibits the measured activity by half.

For the compound `COc1ccc(-c2cc(=O)n3c(ccn3Cc3cn([C@H]4O[C@@H](COC(C)=O)[C@H](OC(C)=O)[C@@H](OC(C)=O)[C@@H]4OC(C)=O)nn3)n2)cc1` (stereo in doubt) [Compound 23, (2S,3S,4R,5S,6S)-2-(Acetoxymethyl)-6-(4-((5-(4-methoxyphenyl)-7-oxopyrazolo[1,5-a]pyrimidin-1(7H)-yl)methyl)-1H-1,2,3-triazol-1-yl)tetrahydro-2H-pyran-3,4,5-triyl triacetate], in series [1], the viability at 72 h, 25 µM was 88.6 ± 1.5%; the viability at 72 h, 50 µM stood at 86.3 ± 2.9%; the viability at 72 h, 100 µM stood at 84.2 ± 3%. In addition, the “growth inhibitory activity against normal breast epithelial cell (MCF-10A)” value (“growth inhibitory activity” below) in series [2] is given as “none of these compounds did have any growth inhibitory activity”. Moreover, the inhibition at 25 µM in series [3] is roughly 50%. In series [3] (setting [5]), the viability at 10 µM is 65.1 ± 8.53%, the viability at 25 µM stood at 49 ± 9.19% and the viability at 50 µM amounted to 34.3 ± 5.29%. In addition, in the series with MDA-MB-453 cells (setting [6]), the viability at 1 µM came out at 80.6 ± 8%, the viability at 10 µM is 88.4 ± 5.4% and the viability at 25 µM stood at 77.1 ± 5.7%. The “IC50 against MDA-MB-453 cells” value with MDA-MB-453 cells is recorded as “did not reach up to IC50 value”. Moreover, in series [4], the inhibition at 25 µM was roughly 50% and the IC50 turned out to be 9.24 µM. In series [4] (setting [7]), the viability at 1 µM was found to be 66.7 ± 1.18%, the viability at 10 µM stood at 40.3 ± 3.6% and the viability at 25 µM is 31.7 ± 4%.
Consider `CC(=O)OC[C@@H]1O[C@H](n2cc(Cn3ccc4nc(-c5ccc(F)cc5)cc(=O)n43)nn2)[C@@H](OC(C)=O)[C@H](OC(C)=O)[C@H]1OC(C)=O` (stereo in doubt) [Compound 26, (2S,3S,4R,5S,6S)-2-(Acetoxymethyl)-6-(4-((5-(4-fluorophenyl)-7-oxopyrazolo[1,5-a]pyrimidin-1(7H)-yl)methyl)-1H-1,2,3-triazol-1-yl)tetrahydro-2H-pyran-3,4,5-triyl triacetate], for which, in series [1], the viability at 72 h, 25 µM is 87.8 ± 2.8%; the viability at 72 h, 50 µM is 85.6 ± 0.7%; the viability at 72 h, 100 µM turned out to be 82 ± 1.5%. Further, in series [2], the “growth inhibitory activity” value was “none of these compounds did have any growth inhibitory activity”. For the same compound, the inhibition at 25 µM in series [3] was roughly 50%. For the same compound, in series [3] (setting [5]), the viability at 10 µM was found to be 76.6 ± 9.76%, the viability at 25 µM came out at 60 ± 8.47% and the viability at 50 µM turned out to be 54.6 ± 5.61%. In addition, in the series on MDA-MB-453 cells (setting [6]), the viability at 1 µM worked out at 87.8 ± 3.2%, the viability at 10 µM is 84.2 ± 11.5% and the viability at 25 µM worked out at 66.3 ± 5.8%. In addition, the “IC50 against MDA-MB-453 cells” value in the series with MDA-MB-453 cells is reported as “did not reach up to IC50 value”. Also, in series [4], the inhibition at 25 µM was roughly 50% and the IC50 was 26.6 µM. Also, in series [4] (setting [7]), the viability at 1 µM stood at 80 ± 4.5%, the viability at 10 µM is 65.8 ± 1.8% and the viability at 25 µM came to 52.8 ± 3%.
With `CC(=O)OC[C@@H]1O[C@H](n2cc(Cn3ccc4nc(-c5ccc6c(c5)OCO6)cc(=O)n43)nn2)[C@@H](OC(C)=O)[C@H](OC(C)=O)[C@H]1OC(C)=O` (stereo in doubt) [Compound 30, (2S,3S,4R,5S,6S)-2-(Acetoxymethyl)-6-(4-((5-(benzo[d][1,3]dioxol-5-yl)-7-oxopyrazolo[1,5-a]pyrimidin-1(7H)-yl)methyl)-1H-1,2,3-triazol-1-yl)tetrahydro-2H-pyran-3,4,5-triyl triacetate], in series [1], the viability at 72 h, 25 µM turned out to be 86.8 ± 5.3%; the viability at 72 h, 50 µM was 84.8 ± 3%; the viability at 72 h, 100 µM was found to be 78.5 ± 3.4%. The “growth inhibitory activity” value in series [2] is reported as “none of these compounds did have any growth inhibitory activity”. For the same compound, the inhibition at 25 µM in series [3] was roughly 50%. Moreover, in series [3] (setting [5]), the viability at 10 µM stood at 86.6 ± 3.36%, the viability at 25 µM amounted to 55.2 ± 7.06% and the viability at 50 µM came to 42.8 ± 5.04%. Moreover, in the series on MDA-MB-453 cells (setting [6]), the viability at 1 µM worked out at 99.2 ± 8.1%, the viability at 10 µM was determined as 74.8 ± 1.5% and the viability at 25 µM was found to be 61.4 ± 3.2%. Besides, the “IC50 against MDA-MB-453 cells” value in the series on MDA-MB-453 cells is reported as “did not reach up to IC50 value”. For the same compound, in series [4], the inhibition at 25 µM is roughly 50% and the IC50 was 18.5 µM. In series [4] (setting [7]), the viability at 1 µM was determined as 78.2 ± 2.6%, the viability at 10 µM was found to be 57.7 ± 2.4% and the viability at 25 µM was found to be 42.3 ± 7.6%.
As to `CC(=O)OC[C@H]1O[C@H](n2cc(Cn3ccc4nc(-c5ccc(F)cc5)cc(=O)n43)nn2)[C@@H](OC(C)=O)[C@@H](OC(C)=O)[C@@H]1OC(C)=O` [Compound 44, (2R,3R,4S,5S,6S)-2-(Acetoxymethyl)-6-(4-((5-(4-fluorophenyl)-7-oxopyrazolo[1,5-a]pyrimidin-1(7H)-yl)methyl)-1H-1,2,3-triazol-1-yl)tetrahydro-2H-pyran-3,4,5-triyl triacetate], in series [3] (setting [5]), the viability at 10 µM came out at 98.4 ± 3.62%, the viability at 25 µM stood at 90.1 ± 6.77% and the viability at 50 µM amounted to 89.6 ± 6.27%.
The like results for `CC(=O)OC[C@H]1O[C@H](n2cc(Cn3ccc4nc(-c5ccc(C(F)(F)F)cc5)cc(=O)n43)nn2)[C@@H](OC(C)=O)[C@@H](OC(C)=O)[C@@H]1OC(C)=O` [Compound 45, (2R,3R,4S,5S,6S)-2-(Acetoxymethyl)-6-(4-((7-oxo-5-(4-(trifluoromethyl)phenyl)pyrazolo[1,5-a]pyrimidin-1(7H)-yl)methyl)-1H-1,2,3-triazol-1-yl)tetrahydro-2H-pyran-3,4,5-triyl triacetate] were, in that order, 96.8 ± 5.85%, 91.1 ± 6% and 87 ± 1.1%.
Regarding `CC(=O)OC[C@H]1O[C@H](n2cc(Cn3ccc4nc(-c5ccc(C(C)C)cc5)cc(=O)n43)nn2)[C@@H](OC(C)=O)[C@@H](OC(C)=O)[C@@H]1OC(C)=O` [Compound 46, (2R,3R,4S,5S,6S)-2-(Acetoxymethyl)-6-(4-((5-(4-isopropylphenyl)-7-oxopyrazolo[1,5-a]pyrimidin-1(7H)-yl)methyl)-1H-1,2,3-triazol-1-yl)tetrahydro-2H-pyran-3,4,5-triyl triacetate], in series [3] (setting [5]), the viability at 10 µM was 80.6 ± 4.7%, the viability at 25 µM worked out at 75.5 ± 4.44% and the viability at 50 µM stood at 83.5 ± 7.27%.
The like results for `CC(=O)OC[C@H]1O[C@H](n2cc(Cn3ccc4nc(-c5ccc6ccccc6c5)cc(=O)n43)nn2)[C@@H](OC(C)=O)[C@@H](OC(C)=O)[C@@H]1OC(C)=O` [Compound 47, (2R,3R,4S,5S,6S)-2-(Acetoxymethyl)-6-(4-((5-(naphthalen-2-yl)-7-oxopyrazolo[1,5-a]pyrimidin-1(7H)-yl)methyl)-1H-1,2,3-triazol-1-yl)tetrahydro-2H-pyran-3,4,5-triyl triacetate] were, in that order, 102 ± 9.28%, 89.8 ± 2.22% and 81.5 ± 5.45%.
The like results for `CC(=O)OC[C@H]1O[C@H](n2cc(Cn3ccc4nc(-c5ccc6c(c5)OCO6)cc(=O)n43)nn2)[C@@H](OC(C)=O)[C@@H](OC(C)=O)[C@@H]1OC(C)=O` [Compound 48, (2R,3R,4S,5S,6S)-2-(Acetoxymethyl)-6-(4-((5-(benzo[d][1,3]dioxol-5-yl)-7-oxopyrazolo[1,5-a]pyrimidin-1(7H)-yl)methyl)-1H-1,2,3-triazol-1-yl)tetrahydro-2H-pyran-3,4,5-triyl triacetate] were, in that order, 96.5 ± 4.91%, 93.3 ± 3.6% and 92.9 ± 9.08%.
For the compound `CC1=CC(=O)c2ccccc2C1=O` [Menadione, menadione, reference compound], in series [3] (setting [5]), the viability at 20 µM was 23.8 ± 5.7%.
For `COCCn1c2c([n+](Cc3cnccn3)c1C)C(=O)c1ccccc1C2=O` [YM155, reference compound], the viability at 72 h, 0.02 µM in series [1] is 39.2 ± 1.6%. The viability at 0.02 µM in series [3] (setting [5]) came out at 23.4 ± 3.13%; in the series with MDA-MB-453 cells (setting [6]), 36.2 ± 1.5%; in series [4] (setting [7]), 31.2 ± 1.7%.

For the origin of these results see article PMC10762718 (RSC Advances, 2024).
